A selection: hits, their analogues and other compounds. The true share with any hit is near 2.1%.
PKA-R1A activ – PKA-R1A complex activation; activation, % at 11.4 µM; PKA-R1A dissociation, Cy5-IP20 fluorescence polarization; scaled: DMSO 0%, 113 µM cGMP 100%; P00514+P68181; 340,000 compounds, 0.083% hits;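 active = percent activation above the mean of all tested compounds plus 3 SD, cut at about 19% in these data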;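 note: higher means more PKAc released from R1A so a rise in polarization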
PKA-R2B act – PKA-R2B complex activation; P22694+P31323; PKA-R2B holoenzyme dissociation, Cy5-IP20 fluorescence polarization; R2B truncated from residue 108, S112A mutant; 0% DMSO only, 100% 113 µM cGMP; activation, % at 11.4 µM; 340,000 compounds, 0.079% hits; AID 504700;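 active = activation above a cutoff set at the mean over all compounds plus 3 SD, cut at about 18% in these data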;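 note: higher means more holoenzyme dissociation and a rise in polarization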
Target sequence (P31323 whole entry, looked up, other chains not shown, the tested form may be a part): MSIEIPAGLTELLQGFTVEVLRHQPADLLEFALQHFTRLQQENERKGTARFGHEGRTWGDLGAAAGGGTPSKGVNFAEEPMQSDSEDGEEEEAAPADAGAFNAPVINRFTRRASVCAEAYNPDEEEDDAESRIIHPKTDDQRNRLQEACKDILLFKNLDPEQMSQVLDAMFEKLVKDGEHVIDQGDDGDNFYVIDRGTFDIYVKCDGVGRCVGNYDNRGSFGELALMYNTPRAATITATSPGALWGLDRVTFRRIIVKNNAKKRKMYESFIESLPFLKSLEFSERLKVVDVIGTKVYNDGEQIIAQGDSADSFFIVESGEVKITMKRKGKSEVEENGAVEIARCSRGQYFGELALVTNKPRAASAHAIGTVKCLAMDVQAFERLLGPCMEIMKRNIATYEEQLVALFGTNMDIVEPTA
dFosB activator – mouse delta FosB homodimer activation; P13346; purified delta FosB, TAMRA-CDK5 oligo fluorescence polarization; percent of positive-control signal above neutral wells; activation, % at 25 µM; 340,000 compounds, 0.99% hits; AID 493131;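 active = mean activation above about 17%, with every replicate also reaching it, limit read from the data, passing the limit was not always enough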
CDK5 inh – inhibitors of human CDK5/p35 kinase. Q00535+Q15078. Recombinant CDK5/p35, ADP-Glo luminescence, 60 min. inhibition, % at 10 µM. 330,000 compounds, 0.01% hits. AID 488839;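 active = highest replicate inhibition of at least 50% and at least 75% of replicates reaching 50%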
SR-BI DiI inh – mouse SR-BI HDL lipid transfer inhibition. Q61009. ldlA[mSR-BI] CHO cells, DiI-HDL uptake fluorescence, 3 h. inhibition, % at 12.5 µM. 320,000 compounds, 0.96% hits. AID 488896;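 active = mean replicate inhibition of at least 70% and a set share of replicates each scoring 70 or more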
SR-BI DiI-HDL act – SR-BI HDL lipid transfer activation. CHO ldlA[mSR-BI] cells, DiI-HDL uptake fluorescence, 3 h; 100 = double the neutral-control signal. activation, % at 12.5 µM. 320,000 compounds, 0.096% hits;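 active = mean replicate activation of at least 60% and every replicate at or above 60%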
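Test system: SR-BI-overexpressing, LDLR-lacking CHO cells. Measured by: DiI fluorescence, bottom read. Medium: Ham's F12 with 0.5% BSA, HEPES 25 mM, pH 7.4. Timing: 3 h uptake period with compound, 37 °C.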
A number is an active result; i = inactive; nt = no result given.

SMILES | PKA-R1A activ | PKA-R2B act | dFosB activator | CDK5 inh | SR-BI DiI inh | SR-BI DiI-HDL act
Cc1cccc(NC(=O)CCS(=O)(=O)c2cccc3nsnc23)c1C | i | i | i | i | i | 70
O=C1C(C2=NC(c3ccccn3)C3C(=O)N(c4ccccc4)C(=O)C23)=C(O)c2ccccc21 (configuration not stated) | i | i | 26 | i | nt | nt
Cc1cn(CC(=O)N2CCN(c3ccccn3)CC2)c(=O)[nH]c1=O | i | i | i | i | i | i
O=C(Nc1nc(-c2ccc(F)cc2)cs1)c1cccc(N2C(=O)CCC2=O)c1 | i | i | i | i | 81.3 | i
COc1ccc2ccccc2c1/C=N/NC(=O)c1cccc(Br)c1 | i | i | i | i | i | i
Cc1cc2cc(CCNC(=O)CCCc3ccccc3)c(=O)[nH]c2cc1C | i | i | i | i | i | i
COc1ccc(S(=O)(=O)N2CCCOC2CNC(=O)C(=O)NCCc2ccco2)cc1C (configuration not stated) | i | i | i | i | i | i
O=C(c1cc2cc(Cl)ccc2[nH]1)N1CCN(c2ccccn2)CC1 | i | i | i | i | i | i
O=C(CCN1C(=O)/C(=C/c2ccccc2Cl)SC1=S)NC1C=CS(=O)(=O)C1 (configuration not stated) | i | i | 28 | i | i | i
COc1ccc(N2CCN(C(=O)COC(=O)CCc3ccccc3OC)CC2)cc1 | i | i | i | i | i | i
CCCCN(C(=O)c1c(-c2ccccc2)noc1C)c1c(N)n(CCC)c(=O)[nH]c1=O | i | i | i | i | i | i
Cn1c(=S)n(/N=C/c2cccs2)c2ccccc21 | i | i | i | i | i | 262
COc1ccc(C(=O)N/C(=C/c2ccc(Cl)cc2)C(=O)Nc2ccc(C(=O)O)cc2)cc1 | i | i | i | i | i | i
CC1=CC(=C(C#N)C#N)C=C(C)N1CCN1CCN(C(=O)Nc2cccc(Cl)c2)CC1 | i | i | 30 | i | i | i
COc1ccc(CC(=O)NNS(=O)(=O)c2ccc([N+](=O)[O-])cc2)cc1OC | i | i | i | i | i | 61
CN(C)CCCNc1ccc(-c2cc(Nc3cccc(Cl)c3)ncn2)cn1 | i | i | 39 | i | i | i
CCOC(=O)c1c2ccccc2[n+]([O-])n1CCO | i | i | i | i | i | i
CC(C)Nc1ccc(C(CC(N)=O)NC(=O)c2ccc(Br)cc2)cc1[N+](=O)[O-] (configuration not stated) | i | i | i | i | i | i
CCOC(=O)C(=O)NC12CC3CC(CC(C3)C1)C2 | i | i | i | i | i | 63
CCCCOc1ccc(/C=C/C(=O)N(CC)CC(=O)Nc2ccc3c(c2)OCCO3)cc1OC | i | i | i | i | i | i
COc1ccc(-c2noc(CNC(=O)c3ccoc3C)n2)cc1OC | i | i | i | i | nt | nt
Cc1ccccc1C(=O)N1CCc2cc(-c3csc(NC(=O)CN4CCCC4)n3)ccc21 | i | i | i | i | i | i
CCN(CCO)C(=O)c1ccc2nc(Cc3cccc(Cl)c3)oc2c1 | i | i | i | i | i | i
CCOc1ccc(CCN2C(=O)C(=O)N([C@@H](Cc3ccc(O)cc3)CN3CCC[C@@H]3CN3C(=O)C(=O)NC[C@@H]3Cc3ccccc3)C[C@@H]2Cc2ccccc2)cc1 | i | i | i | i | i | i
COc1ccc(CCn2c(SCC(=O)Nc3cc(C)on3)nc3ccccc3c2=O)cc1OC | i | i | i | i | i | i
SMILES | PKA-R1A activ | PKA-R2B act | dFosB activator | CDK5 inh | SR-BI DiI inh | SR-BI DiI-HDL act
CN1CCN(C2=C(NS(=O)(=O)c3cccs3)C(=O)c3ccccc3C2=O)CC1 | i | i | i | i | i | i
Cc1nc(N2CCOCC2)nc(N2CCN(c3ccccc3)CC2)c1[N+](=O)[O-] | i | i | i | i | 78 | i
CCOC(=O)c1sc(-c2ccccc2)cc1NC(=O)Nc1ccc([N+](=O)[O-])cc1 | i | i | i | i | 78 | i
O=C/C=C/c1c(-c2ccccc2)cc2oc3ccccc3cc1-2 | i | i | i | i | 100 | i
Cc1nc(NC(=O)/C=C/c2ccco2)sc1C | i | i | i | i | i | i
O=C(/C=C/c1ccc(OCc2ccccc2)c(OCc2ccccc2)c1)c1cccnc1 | i | i | i | i | 84 | i
COC(CNC(=O)c1ccc2nc(-c3ccccc3)c(-c3ccccc3)nc2c1)OC | i | i | i | i | 80 | i
CCC(=O)N1CCc2nc(-c3ccccc3)sc2C1 | i | i | i | i | i | i
Cc1cc2cc3c(cc2nc1SCC(=O)OC(C)C)OCO3 | i | i | i | i | 78 | i
COc1ccc(NC(=O)Cc2c(C)n(C(=O)c3ccc(Cl)cc3)c3ccc(OC)cc23)cc1 | i | i | i | i | i | i
CCNc1nc(ON=C(C)C)nc(N(C)C)n1 | i | i | i | i | i | 64
COc1ccc(-c2csc(NC(C)c3nc4cc(Cl)c(Cl)cc4n3CCCO)n2)cc1 (configuration not stated) | i | i | i | i | i | i
c1ccc(-c2cn(-c3ccccc3)c3ncnc(N4CCCCC4)c23)cc1 | i | i | i | i | i | i
Cc1ccc(C)c(S(=O)(=O)NCCN2CCOCC2)c1 | i | i | i | i | i | i
O=C(/C=C/c1c(F)cccc1Cl)N1CCOCC1 | i | i | i | i | i | i
Cc1cc([N+](=O)[O-])ccc1NC(=O)Nc1ccccc1F | i | i | i | i | 94 | i
Cc1ccc2[nH]c3nc(N/N=C/c4cccc(O)c4)nnc3c2c1 | i | i | 21 | i | i | i
CCOc1cc(C=NN=C2c3ccccc3-c3ccccc32)ccc1O | i | i | i | i | 76 | i
CCCc1cc(=O)n2[nH]c(SCc3ccc(Cl)cc3)nc2n1 | i | i | i | i | i | i
COc1ccc(NC(=O)c2ccc3nc(-c4ccccc4)c(-c4ccccc4)nc3c2)c(OC)c1 | i | i | i | i | 76 | i
Cc1ccc(NC(=O)CN(C)C(=O)CNC(=O)c2sc3ccccc3c2Cl)cc1 | i | i | i | i | i | i
CCOC(=O)c1c(C)[nH]c(C(=O)OCC(=O)Nc2sccc2C(N)=O)c1C | i | i | 21.8 | i | i | i
COc1cc2c(cc1OC)C(c1ccc(-c3ccc(Cl)c(Cl)c3)o1)=NCC2 | i | i | 52 | i | i | i
Cc1ccc(NC(=O)Cn2cc(S(=O)(=O)c3ccc(F)cc3)c(=O)c3cc(F)ccc32)cc1 | i | i | i | i | i | i
COc1ccc(C2c3[nH]c4ccccc4c3CCN2Cc2cccn2-c2ncccn2)cc1C (configuration not stated) | i | i | 32 | i | i | i
